Experiment [1] concerns Mycobacterium tuberculosis. As to the kind of experiment: Antimycobacterial activity against Mycobacterium tuberculosis isolate NJT210 expressing embB codon 306 GTG mutant at 37 degC after 10 to 11 days by radiometric Bactec 460TB method. The format is functional.
Experiment [2] has as its system Mycobacterium tuberculosis. As to the kind of experiment: Antimycobacterial activity against ethambutol resistant Mycobacterium tuberculosis isolate NJT210EMB-R-C1 assessed as bacterial colony formation at 37 degC after 10 to 11 days by radiometric Bactec 460TB method. The class given is functional.
Experiment [3] relates to Mycobacterium tuberculosis. The experiment is described as follows: Antimycobacterial activity against isoniazid, rifampin, ethambutol resistant Mycobacterium tuberculosis isolate 5310 at 37 degC after 3 to 4 weeks by radiometric Bactec 460TB method. The class given is functional.
The test system of experiment [4] is Mycobacterium tuberculosis. As to the kind of experiment: Antimycobacterial activity against ethambutol-susceptible and rifampin-resistant Mycobacterium tuberculosis isolate NJT30167 expressing embB codon 306 ATG assessed as bacterial growth rate at sub MIC compound concentration by radiometric Bactec 460TB method. The class given is functional, organism-based. An outline of the steps:
(§1)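 Sub-MIC growth curves in Bactec 12B vials with isoniazid (strain 210 vs NJT210CTG also rifampin) at several sub-MIC levels. The daily growth index was followed. No-drug controls were inoculated at 1:100 dilution. Values are means and standard deviations of three independent experiments.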

Experiment [5] deals with Mycobacterium tuberculosis. As to the kind of experiment: Antimycobacterial activity against Mycobacterium tuberculosis isolate NJT210 expressing embB codon 306 CTG mutant at 37 degC after 10 to 11 days by radiometric Bactec 460TB method. The class given is functional.
Experiment [6] relates to Mycobacterium tuberculosis. As to the kind of experiment: Antimycobacterial activity against isoniazid, rifampin, ethambutol resistant Mycobacterium tuberculosis isolate NJT5310 expressing embB codon 306 ATG-ATC mutant at 37 degC after 3 to 4 weeks by radiometric Bactec 460TB method. The class given is functional.
Experiment [7] concerns Mycobacterium tuberculosis. As to the kind of experiment: Antimycobacterial activity against isoniazid, rifampin, ethambutol resistant Mycobacterium tuberculosis isolate NJT5310 expressing embB codon 306 ATG-CTG mutant at 37 degC after 3 to 4 weeks by radiometric Bactec 460TB method. The class given is functional.
In experiment [8] the test system is Mycobacterium tuberculosis. The experiment is described as follows: Antimycobacterial activity against Mycobacterium tuberculosis isolate NJT210 expressing embB codon 306 CTG mutant assessed as bacterial growth rate at 0.03 ug/ml by radiometric Bactec 460TB method. The class given is functional, organism-based. An outline of the steps:
as §1

Experiment [9] relates to Mycobacterium tuberculosis. The experiment is described as follows: Antimycobacterial activity against Mycobacterium tuberculosis isolate NJT210 expressing embB codon 306 ATC mutant at 37 degC after 10 to 11 days by radiometric Bactec 460TB method. The format is functional.
Experiment [10] relates to Mycobacterium tuberculosis. The experiment is described as follows: Antimycobacterial activity against Mycobacterium tuberculosis isolate NJT210 expressing embB codon 306 CTG-ATG mutant at 37 degC after 10 to 11 days by radiometric Bactec 460TB method. The class given is functional.
The test system of experiment [11] is Mycobacterium tuberculosis. The experiment is described as follows: Antimycobacterial activity against ethambutol resistant Mycobacterium tuberculosis isolate NJT210EMB-R-C2 assessed as bacterial colony formation at 37 degC after 10 to 11 days by radiometric Bactec 460TB method. The format is functional.
Experiment [12] concerns Mycobacterium tuberculosis. The experiment is described as follows: Antimycobacterial activity against isoniazid, rifampin, ethambutol resistant Mycobacterium tuberculosis isolate NJT5310 expressing embB codon 306 ATG-GTG mutant at 37 degC after 3 to 4 weeks by radiometric Bactec 460TB method. The format is functional.
For experiment [13], the system named is Mycobacterium tuberculosis. As to the kind of experiment: Antimycobacterial activity against rifampin, ethambutol resistant Mycobacterium tuberculosis isolate NJT30167 expressing embB codon 306 ATG mutant at 37 degC after 3 to 4 weeks by radiometric Bactec 460TB method. The class given is functional.
The test system of experiment [14] is Mycobacterium tuberculosis. As to the kind of experiment: Antimycobacterial activity against Mycobacterium tuberculosis isolate NJT210 expressing embB codon 306 ATC-ATG mutant at 37 degC after 10 to 11 days by radiometric Bactec 460TB method. The class given is functional.
The test system of experiment [15] is Mycobacterium tuberculosis. As to the kind of experiment: Antimycobacterial activity against ethambutol resistant Mycobacterium tuberculosis isolate NJT210EMB-R-C3 assessed as bacterial colony formation at 37 degC after 10 to 11 days by radiometric Bactec 460TB method. The format is functional.
The test system of experiment [16] is Mycobacterium tuberculosis. The experiment is described as follows: Antimycobacterial activity against isoniazid, rifampin, ethambutol resistant Mycobacterium tuberculosis isolate NJT5310 expressing embB codon 306 ATG mutant at 37 degC after 3 to 4 weeks by radiometric Bactec 460TB method. The class given is functional.
The subject of experiment [17] is Mycobacterium tuberculosis. As to the kind of experiment: Antimycobacterial activity against Mycobacterium tuberculosis isolate NJT210 expressing embB codon 306 CTG mutant assessed as bacterial growth rate at 0.04 ug/ml by radiometric Bactec 460TB method. The class given is functional, organism-based. An outline of the steps: as §1
In experiment [18] the test system is Mycobacterium tuberculosis. The experiment is described as follows: Antimycobacterial activity against rifampin, ethambutol resistant Mycobacterium tuberculosis isolate 30167 at 37 degC after 3 to 4 weeks by radiometric Bactec 460TB method. The format is functional.
The subject of experiment [19] is Mycobacterium tuberculosis. The experiment is described as follows: Antimycobacterial activity against isoniazid, rifampin, ethambutol resistant Mycobacterium tuberculosis isolate NJT5310 expressing embB codon 306 ATG-ATA mutant at 37 degC after 3 to 4 weeks by radiometric Bactec 460TB method. The class given is functional.
Experiment [20] relates to Mycobacterium tuberculosis. The experiment is described as follows: Antimycobacterial activity against Mycobacterium tuberculosis isolate NJT210 expressing embB codon 306 ATA mutant at 37 degC after 10 to 11 days by radiometric Bactec 460TB method. The class given is functional.
The test system of experiment [21] is Mycobacterium tuberculosis. The experiment is described as follows: Antimycobacterial activity against rifampin, ethambutol resistant Mycobacterium tuberculosis isolate 5041 at 37 degC after 3 to 4 weeks by radiometric Bactec 460TB method. The class given is functional.
Experiment [22] relates to Mycobacterium tuberculosis. As to the kind of experiment: Antimycobacterial activity against rifampin, ethambutol resistant Mycobacterium tuberculosis isolate A2558 at 37 degC after 3 to 4 weeks by radiometric Bactec 460TB method. The class given is functional.

Molecules are shown by their SMILES. Values after ≈ are worked out from the molar mass of the structure shown. Active and inactive are the calls of the source. The rule behind the calls is not given here.

One may read the MIC as the lowest concentration found to suppress growth. As to `NNC(=O)c1ccncc1` [ISONIAZID], the MIC in experiment [1] came out at 0.05 µg/mL (≈ 0.365 µM); in experiment [2] it was 0.05 µg/mL (≈ 0.365 µM); in experiment [3], 2.5 µg/mL (≈ 18.2 µM); in experiment [5], 0.05 µg/mL (≈ 0.365 µM); in [6] it was 2.5 µg/mL (≈ 18.2 µM); in experiment [7] it was 2.5 µg/mL (≈ 18.2 µM). In addition, the MIC came out at 0.05 µg/mL (≈ 0.365 µM) in [9]; 0.05 µg/mL (≈ 0.365 µM) in experiment [10]; 0.05 µg/mL (≈ 0.365 µM) in [11]; 2.5 µg/mL (≈ 18.2 µM) in experiment [12]; 0.07 µg/mL (≈ 0.51 µM) in experiment [13]; 0.05 µg/mL (≈ 0.365 µM) in experiment [14]. The MIC in [15] was 0.05 µg/mL (≈ 0.365 µM); in experiment [16], 2.5 µg/mL (≈ 18.2 µM); in [18], 0.07 µg/mL (≈ 0.51 µM); in [19] it was 2.5 µg/mL (≈ 18.2 µM); in experiment [20] it was 0.05 µg/mL (≈ 0.365 µM). Moreover, the result in [4] was Active. The result in experiment [8] and in [17] was inactive.
Consider `CO[C@H]1/C=C/O[C@@]2(C)Oc3c(C)c(O)c4c(O)c(c(/C=N/N5CCN(C)CC5)c(O)c4c3C2=O)NC(=O)/C(C)=C\C=C\[C@H](C)[C@H](O)[C@@H](C)[C@@H](O)[C@@H](C)[C@H](OC(C)=O)[C@@H]1C` [RIFAMPIN], for which the MIC in experiment [1] is 0.05 µg/mL (≈ 0.0608 µM); in experiment [2], 0.05 µg/mL (≈ 0.0608 µM); in experiment [3] it was above 240 µg/mL; in experiment [5], 0.05 µg/mL (≈ 0.0608 µM); in experiment [6], above 240 µg/mL; in experiment [7], above 240 µg/mL. Besides, the MIC was 0.05 µg/mL (≈ 0.0608 µM) in [9]; 0.05 µg/mL (≈ 0.0608 µM) in [10]; 0.05 µg/mL (≈ 0.0608 µM) in experiment [11]; above 240 µg/mL in experiment [12]; above 240 µg/mL in experiment [13]; 0.05 µg/mL (≈ 0.0608 µM) in experiment [14]. Moreover, the MIC in experiment [15] is 0.05 µg/mL (≈ 0.0608 µM); in experiment [16], above 240 µg/mL; in experiment [18] it was above 240 µg/mL; in [19], above 240 µg/mL; in experiment [20] it was 0.05 µg/mL (≈ 0.0608 µM). In experiment [17], the result was inactive.
For `CC[C@@H](CO)NCCN[C@@H](CC)CO` [ETHAMBUTOL], the MIC in experiment [1] is 14 µg/mL (≈ 68.5 µM); in experiment [2], 14 µg/mL (≈ 68.5 µM); in experiment [3] it was 28 µg/mL (≈ 137 µM); in experiment [5] it was 8.5 µg/mL (≈ 41.6 µM); in experiment [6], 16 µg/mL (≈ 78.3 µM); in experiment [7], 20 µg/mL (≈ 97.9 µM). For the same molecule, the MIC in experiment [21] came out at 8 µg/mL (≈ 39.2 µM); in [9] it was 7 µg/mL (≈ 34.3 µM); in experiment [10], 2 µg/mL (≈ 9.79 µM); in experiment [11], 14 µg/mL (≈ 68.5 µM); in experiment [12] it was 28 µg/mL (≈ 137 µM); in experiment [13], 3 µg/mL (≈ 14.7 µM). For the same molecule, the MIC in [14] is 2 µg/mL (≈ 9.79 µM); in experiment [22], 5 µg/mL (≈ 24.5 µM); in experiment [15] it was 8 µg/mL (≈ 39.2 µM); in [16], 3 µg/mL (≈ 14.7 µM); in [18] it was 20 µg/mL (≈ 97.9 µM); in experiment [19] it was 16 µg/mL (≈ 78.3 µM). The molecule also displayed an MIC in [20] of 7 µg/mL (≈ 34.3 µM).

Values taken from ChEMBL document CHEMBL1275420, “Transfer of embB codon 306 mutations into clinical Mycobacterium tuberculosis strains alters susceptibility to ethambutol, isoniazid, and rifampin” (2008).
